# Results from PMC4773674 (Journal of Diabetes Investigation, 2015).
# Assays:
# [1] = Safety: adverse events, hypoglycemic episodes, injection-site reactions; type: in vivo, Japanese patients with type 1 diabetes
# Method in brief: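 Randomized, double-blind, two-period crossover trial with once-daily […] dosing at 20.00 h for 6 days; periods separated by 7–21-day washout; insulin aspart boluses allowed. Safety end-points: AEs, injection-site reactions, ECG, vital signs, labs. Confirmed hypoglycemia: severe (ADA definition), plasma glucose <3.1 mmol/L, or full blood glucose <2.8 mmol/L.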
# [2] = cited from earlier work
# [3] = Serum IDeg pharmacokinetics; type: in vivo, Japanese patients with type 1 diabetes
# Method in brief: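 Serum drug levels were measured by specific sandwich ELISA. Troughs were drawn before each of 6 once-daily doses given at 20.00 h. After the last dose, samples were taken every 1–2 h to 24 h, then at 30, 36, 48, 72, 96 and 120 h. Post-hoc steady-state time was the time from first dose until troughs exceeded 90% of final plateau.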
substance,measurement,setting,value
insulin degludec [IDeg],Tolerability,"[1]; 6 days of once-daily 0.4 U/kg, 22 Japanese type 1 diabetes patients",well tolerated
same,Injection-site reactions,[1]; after treatment with IDeg,no injection‐site reactions were recorded
same,Serious AEs,[1]; after treatment with IDeg,No serious AEs occurred
same,"Treatment-emergent AEs (other than hypoglycemia), number","[1]; after treatment with IDeg, all AEs mild",three
same,"Patients with confirmed treatment-emergent hypoglycemic episodes, number",[1]; fixed dose 0.4 U/kg,13 patients
same,"Confirmed treatment-emergent hypoglycemic episodes, number","[1]; fixed dose 0.4 U/kg, confirmed = severe, or plasma glucose <3.1 mmol/L",93
same,"AUCτ,SS, 24-h exposure","[2]; Caucasian patients, 0.4 U/kg","82,612 pmol h/L"
same,Time to steady state,[2]; previously shown,2 to 3 days
same,Time to steady state (trough concentrations exceeding 90% of final plateau),"[3]; once-daily dosing, all Japanese patients, confirmed by post-hoc analyses",2 to 3 days
same,Time for which serum IDeg was detectable after the last dose,"[3]; steady state, 120 h = end of observation period, Japanese patients",at least 120 h
